The source made the active and inactive calls. The calls are words filed in the database; no cut-off is given here.
Tests used:
[1] = molecular target: T1, Phosphatidylinositol 4,5-bisphosphate 3-kinase catalytic subunit delta isoform (Homo sapiens, UniProt O00329); test: Inhibition of human PI3Kdelta using PIP2 as substrate after 1 hr
T1 sequence (O00329 whole entry): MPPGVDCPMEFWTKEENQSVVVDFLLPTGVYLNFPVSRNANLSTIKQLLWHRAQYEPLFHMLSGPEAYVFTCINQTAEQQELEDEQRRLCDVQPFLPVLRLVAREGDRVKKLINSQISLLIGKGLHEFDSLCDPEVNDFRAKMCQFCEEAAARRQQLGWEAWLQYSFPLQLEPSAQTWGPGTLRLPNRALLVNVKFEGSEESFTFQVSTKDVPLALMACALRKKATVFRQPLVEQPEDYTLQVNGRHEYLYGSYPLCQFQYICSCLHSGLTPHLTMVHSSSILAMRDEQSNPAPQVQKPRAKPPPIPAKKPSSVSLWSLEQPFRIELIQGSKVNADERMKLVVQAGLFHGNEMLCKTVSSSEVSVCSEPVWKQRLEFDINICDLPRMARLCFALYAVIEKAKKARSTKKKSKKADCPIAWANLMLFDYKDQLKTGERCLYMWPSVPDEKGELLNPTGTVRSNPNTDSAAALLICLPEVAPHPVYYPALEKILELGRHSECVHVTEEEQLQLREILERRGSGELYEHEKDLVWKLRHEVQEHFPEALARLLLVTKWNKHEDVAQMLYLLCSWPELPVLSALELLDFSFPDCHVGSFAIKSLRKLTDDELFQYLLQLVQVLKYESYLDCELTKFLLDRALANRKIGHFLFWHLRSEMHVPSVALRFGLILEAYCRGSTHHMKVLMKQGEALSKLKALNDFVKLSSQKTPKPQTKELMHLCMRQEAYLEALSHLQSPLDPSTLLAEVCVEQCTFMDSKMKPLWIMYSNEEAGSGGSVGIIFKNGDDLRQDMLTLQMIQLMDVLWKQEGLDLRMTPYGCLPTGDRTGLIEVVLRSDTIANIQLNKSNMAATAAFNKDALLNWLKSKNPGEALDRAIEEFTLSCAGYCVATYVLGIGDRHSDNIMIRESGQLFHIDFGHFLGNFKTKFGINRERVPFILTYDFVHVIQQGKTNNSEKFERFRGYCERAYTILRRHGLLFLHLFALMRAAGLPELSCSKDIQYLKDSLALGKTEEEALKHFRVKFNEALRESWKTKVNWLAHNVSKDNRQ

[2] = molecular target: Phosphatidylinositol 4,5-bisphosphate 3-kinase catalytic subunit gamma isoform (Homo sapiens, UniProt P48736); test: Inhibition of human PI3Kgamma using PIP2 as substrate after 1 hr
[3] = molecular target: CYP2D6 (Homo sapiens, UniProt P10635); test: Inhibition of CYP2D6 in human liver microsomes at 10 uM using testosterone/dextromethorphan as probe substrate measured after 10 mins relative to control; type: ADME
[4] = system: TMD8; test: Antitumor activity against human TMD8 cells xenografted in SCID mouse assessed as decrease in tumor volume at 30 mg/kg/day, po QD for 16 days and measured every alternate day; type: functional; conditions: 384 h
Procedure, shortened: (§1)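 Male SCID mice were inoculated with TMD-8 cells. Oral doses of 3, 10 and 30 mg/kg/day were given. The efficacy endpoint was inhibition of tumor volume relative to the vehicle (untreated) group.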

[5] = molecular target: CYP2C19 (Homo sapiens, UniProt P33261); test: Inhibition of CYP2C19 in human liver microsomes at 10 uM using testosterone/dextromethorphan as probe substrate measured after 10 mins relative to control; type: ADME
[6] = Toxicity in human TMD8 cells xenografted SCID mouse assessed as decrease in body weight at 30 mg/kg/day, po QD for 16 days; type: organism-based; conditions: in vivo, 384 h
Procedure, shortened: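 Male SCID mice bearing TMD-8 xenografts received oral doses of 3, 10 or 30 mg/kg/day. Body weight was recorded during treatment.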

[7] = species on record: Homo sapiens; test: Selectivity ratio of IC50 for human PI3Kbeta to IC50 for human PI3Kdelta
Procedure, shortened: (§2)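 IC50s for the PI3K α, β, γ and δ isoforms came from a commercial PI3K inhibitory activity assay kit. Each IC50 is the mean of at least two experiments. The ratio is the α, β or γ IC50 divided by the δ IC50.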

[8] = molecular target: CYP2C9 (Homo sapiens, UniProt P11712); test: Inhibition of CYP2C9 in human liver microsomes at 10 uM using testosterone/dextromethorphan as probe substrate measured after 10 mins relative to control; type: ADME
[9] = molecular target: T2, CYP2C8 (Homo sapiens, UniProt P10632); test: Inhibition of CYP2C8 in human liver microsomes at 10 uM using testosterone/dextromethorphan as probe substrate measured after 10 mins relative to control; type: ADME
T2 sequence (P10632 whole entry): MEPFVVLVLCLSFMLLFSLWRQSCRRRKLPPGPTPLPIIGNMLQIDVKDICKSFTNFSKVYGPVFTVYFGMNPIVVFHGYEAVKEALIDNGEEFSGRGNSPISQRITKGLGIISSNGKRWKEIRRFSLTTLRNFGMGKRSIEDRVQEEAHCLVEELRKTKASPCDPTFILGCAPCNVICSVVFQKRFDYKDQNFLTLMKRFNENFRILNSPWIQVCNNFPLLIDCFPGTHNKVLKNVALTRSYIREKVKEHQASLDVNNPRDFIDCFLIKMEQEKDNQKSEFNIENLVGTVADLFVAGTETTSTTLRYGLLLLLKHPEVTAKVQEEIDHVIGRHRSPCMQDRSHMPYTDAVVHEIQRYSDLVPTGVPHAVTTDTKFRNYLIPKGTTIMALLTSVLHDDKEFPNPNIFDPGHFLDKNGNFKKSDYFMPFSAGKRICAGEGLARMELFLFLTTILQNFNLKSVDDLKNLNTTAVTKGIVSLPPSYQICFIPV

[10] = system: Mus musculus; test: Antiarthritic activity in complete Freund's adjuvant-induced DBA1/J mouse arthritis model assessed as inhibition in clinical arthritis score at 30 mg/kg, po […] relative to control; type: functional, organism-based
Procedure, shortened: (§3)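 Male DBA1j mice had arthritis induced with a collagen mixture and were enrolled once clinical signs appeared. Animals were split into four groups of eight: vehicle, a positive control and two doses of test compound. Treatment ran four weeks. The read-out was percentage inhibition of clinical arthritis score versus the vehicle group.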

[11] = molecular target: CYP3A4 (Homo sapiens, UniProt P08684); test: Inhibition of CYP3A4 in human liver microsomes at 10 uM using testosterone/dextromethorphan as probe substrate measured after 10 mins relative to control; type: ADME
[12] = molecular target: Phosphatidylinositol 4,5-bisphosphate 3-kinase catalytic subunit alpha isoform (Homo sapiens, UniProt P42336); test: Inhibition of human PI3Kalpha using PIP2 as substrate after 1 hr
[13] = Protein binding in DBA1/J mouse plasma; type: ADME, cell-free; conditions: read-out: PPB (converted)
[14] = system: TMD8; test: Antiproliferative activity against human TMD8 cells; type: functional, cell-based
[15] = Tmax in C57BL/6J mouse at 3 mg/kg, po measured up to 30 hrs by LC-MS/MS analysis; type: ADME, organism-based; conditions: in vivo
Procedure, shortened: (§4)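 Male C57BL/6J mice (n = 6) received single doses of 3 mg/kg po or 1 mg/kg iv. Plasma concentrations were measured by LC-MS. Values are mean ± SD. Oral bioavailability (%F) was calculated from the ratio to iv AUC.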

[16] = Half life in C57BL/6J mouse at 3 mg/kg, po measured up to 30 hrs by LC-MS/MS analysis; type: ADME, organism-based; conditions: in vivo; procedure, shortened: as §4
[17] = species on record: Homo sapiens; test: Selectivity ratio of IC50 for human PI3Kalpha to IC50 for human PI3Kdelta; procedure, shortened: as §2
[18] = molecular target: Serine/threonine-protein kinase mTOR (Homo sapiens, UniProt P42345); test: Inhibition of mTOR (unknown origin) assessed as reduction in p70S6K phosphorylation
[19] = AUC (0 to infinity) in C57BL/6J mouse 1 mg/kg, iv measured up to 30 hrs by LC-MS/MS analysis; type: ADME, organism-based; parameters: dose 1 mg/kg, time infinity, route intravenous; conditions: in vivo
Procedure, shortened: (§5)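 Single-dose PK in male C57BL/6J mice (n = 6), dosed 1 mg/kg iv or 3 mg/kg orally. Plasma drug levels were measured by LC-MS, and PK parameters (Tmax, Cmax, t1/2, Cl, AUC, %F) were derived. Values are given as mean ± SD. Oral bioavailability was calculated against the iv AUC.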

[20] = Clearance in C57BL/6J mouse at 1 mg/kg, iv measured up to 30 hrs by LC-MS/MS analysis; type: ADME, organism-based; conditions: in vivo; procedure, shortened: as §4
[21] = AUC (0 to infinity) in C57BL/6J mouse 3 mg/kg, po measured up to 30 hrs by LC-MS/MS analysis; type: ADME, organism-based; parameters: dose 3 mg/kg, route oral, time infinity; conditions: in vivo; procedure, shortened: as §5
[22] = Toxicity in DBA1/J mouse assessed as reduction in body weight at 30 mg/kg, po administered for […] measured thrice per week; type: organism-based; conditions: in vivo
Procedure, shortened: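 The model was collagen-induced arthritis in male DBA1j mice, with eight per group and four weeks of treatment. Body weight was recorded three times weekly as a marker of treatment-related side effects.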

[23] = Cmax in C57BL/6J mouse at 3 mg/kg, po measured up to 30 hrs by LC-MS/MS analysis; type: ADME, organism-based; parameters: dose 3 mg/kg, route oral; conditions: in vivo; procedure, shortened: as §4
[24] = system: Mus musculus; test: Antiarthritic activity in complete Freund's adjuvant-induced DBA1/J mouse arthritis model assessed as inhibition in clinical arthritis score at 10 mg/kg, po administered […] relative to control; type: functional, organism-based; procedure, shortened: as §3
[25] = system: TMD8; test: Antitumor activity against human TMD8 cells xenografted in SCID mouse assessed as decrease in tumor volume at 3 to 30 mg/kg/day, po QD for 16 days and measured every alternate day; type: functional, organism-based; procedure, shortened: as §1
[26] = molecular target: T3, CYP1A2 (Homo sapiens, UniProt P05177); test: Inhibition of CYP1A2 in human liver microsomes at 10 uM using testosterone/dextromethorphan as probe substrate measured after 10 mins relative to control; type: ADME
T3 sequence (P05177 whole entry): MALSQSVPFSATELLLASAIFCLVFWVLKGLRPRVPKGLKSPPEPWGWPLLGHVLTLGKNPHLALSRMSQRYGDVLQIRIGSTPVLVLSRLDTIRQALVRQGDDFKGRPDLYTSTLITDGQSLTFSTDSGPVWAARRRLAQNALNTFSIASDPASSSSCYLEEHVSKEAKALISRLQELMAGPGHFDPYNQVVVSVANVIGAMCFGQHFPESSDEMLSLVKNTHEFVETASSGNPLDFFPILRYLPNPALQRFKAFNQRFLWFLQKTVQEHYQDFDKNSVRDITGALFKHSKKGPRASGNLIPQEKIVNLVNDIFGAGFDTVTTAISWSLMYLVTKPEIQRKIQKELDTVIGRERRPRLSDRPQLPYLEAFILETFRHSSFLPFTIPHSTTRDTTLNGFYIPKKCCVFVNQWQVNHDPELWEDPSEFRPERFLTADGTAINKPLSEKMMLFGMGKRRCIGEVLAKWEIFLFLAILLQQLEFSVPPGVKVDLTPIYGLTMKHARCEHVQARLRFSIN

[27] = molecular target: Phosphatidylinositol 4,5-bisphosphate 3-kinase catalytic subunit beta isoform (Homo sapiens, UniProt P42338); test: Inhibition of human PI3Kbeta using PIP2 as substrate after 1 hr
[28] = Oral bioavailability in C57BL/6J mouse at 3 mg/kg measured up to 30 hrs by LC-MS/MS analysis; type: ADME, organism-based; conditions: in vivo; procedure, shortened: as §4
[29] = molecular target: Voltage-gated inwardly rectifying potassium channel KCNH2 (Homo sapiens, UniProt Q12809); test: Inhibition of human ERG
[30] = species on record: Homo sapiens; test: Selectivity ratio of IC50 for human PI3Kgamma to IC50 for human PI3Kdelta; procedure, shortened: as §2
[31] = Toxicity in DBA1/J mouse assessed as reduction in body weight at 60 mg/kg, po […] measured thrice per week; type: organism-based; conditions: in vivo, 336 h
[32] = system: Mus musculus; test: Antiarthritic activity in complete Freund's adjuvant-induced DBA1/J mouse arthritis model assessed as inhibition in clinical arthritis score at 60 mg/kg, po administered for 14 days relative to control; type: functional, organism-based; conditions: in the assay text read “4 weeks” for “14 days”; procedure, shortened: as §3

Phosphatidylinositol 4,5-bisphosphate 3-kinase catalytic subunit beta isoform, sequence (P42338 whole entry, canonical isoform): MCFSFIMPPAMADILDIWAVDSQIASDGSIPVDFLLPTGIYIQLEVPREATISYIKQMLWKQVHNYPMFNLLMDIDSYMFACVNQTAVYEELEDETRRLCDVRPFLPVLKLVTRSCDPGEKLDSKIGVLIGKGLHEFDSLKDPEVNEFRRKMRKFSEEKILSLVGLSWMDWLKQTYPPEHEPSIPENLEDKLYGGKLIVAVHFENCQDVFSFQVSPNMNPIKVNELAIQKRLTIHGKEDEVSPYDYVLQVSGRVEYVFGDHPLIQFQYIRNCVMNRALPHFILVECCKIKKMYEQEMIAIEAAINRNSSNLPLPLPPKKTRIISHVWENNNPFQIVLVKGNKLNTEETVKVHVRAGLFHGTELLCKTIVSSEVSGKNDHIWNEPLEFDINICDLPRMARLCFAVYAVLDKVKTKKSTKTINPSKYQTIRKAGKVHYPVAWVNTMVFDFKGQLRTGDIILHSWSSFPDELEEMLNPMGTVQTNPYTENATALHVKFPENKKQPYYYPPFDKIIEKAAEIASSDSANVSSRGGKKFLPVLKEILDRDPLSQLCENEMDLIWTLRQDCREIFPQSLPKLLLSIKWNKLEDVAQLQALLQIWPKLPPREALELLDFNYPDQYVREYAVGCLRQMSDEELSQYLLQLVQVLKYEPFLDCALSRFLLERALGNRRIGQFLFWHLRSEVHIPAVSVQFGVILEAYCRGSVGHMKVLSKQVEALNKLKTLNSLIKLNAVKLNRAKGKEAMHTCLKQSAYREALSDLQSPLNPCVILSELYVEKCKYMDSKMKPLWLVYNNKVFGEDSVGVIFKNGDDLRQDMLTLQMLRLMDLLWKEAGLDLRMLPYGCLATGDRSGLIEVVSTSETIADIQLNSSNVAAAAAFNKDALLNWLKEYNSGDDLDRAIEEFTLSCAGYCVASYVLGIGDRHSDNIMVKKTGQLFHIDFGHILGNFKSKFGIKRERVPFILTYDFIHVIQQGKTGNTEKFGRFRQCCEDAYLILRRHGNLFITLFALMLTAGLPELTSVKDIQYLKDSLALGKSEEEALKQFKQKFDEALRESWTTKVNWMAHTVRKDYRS
Phosphatidylinositol 4,5-bisphosphate 3-kinase catalytic subunit alpha isoform, sequence (P42336 whole entry, looked up, canonical isoform): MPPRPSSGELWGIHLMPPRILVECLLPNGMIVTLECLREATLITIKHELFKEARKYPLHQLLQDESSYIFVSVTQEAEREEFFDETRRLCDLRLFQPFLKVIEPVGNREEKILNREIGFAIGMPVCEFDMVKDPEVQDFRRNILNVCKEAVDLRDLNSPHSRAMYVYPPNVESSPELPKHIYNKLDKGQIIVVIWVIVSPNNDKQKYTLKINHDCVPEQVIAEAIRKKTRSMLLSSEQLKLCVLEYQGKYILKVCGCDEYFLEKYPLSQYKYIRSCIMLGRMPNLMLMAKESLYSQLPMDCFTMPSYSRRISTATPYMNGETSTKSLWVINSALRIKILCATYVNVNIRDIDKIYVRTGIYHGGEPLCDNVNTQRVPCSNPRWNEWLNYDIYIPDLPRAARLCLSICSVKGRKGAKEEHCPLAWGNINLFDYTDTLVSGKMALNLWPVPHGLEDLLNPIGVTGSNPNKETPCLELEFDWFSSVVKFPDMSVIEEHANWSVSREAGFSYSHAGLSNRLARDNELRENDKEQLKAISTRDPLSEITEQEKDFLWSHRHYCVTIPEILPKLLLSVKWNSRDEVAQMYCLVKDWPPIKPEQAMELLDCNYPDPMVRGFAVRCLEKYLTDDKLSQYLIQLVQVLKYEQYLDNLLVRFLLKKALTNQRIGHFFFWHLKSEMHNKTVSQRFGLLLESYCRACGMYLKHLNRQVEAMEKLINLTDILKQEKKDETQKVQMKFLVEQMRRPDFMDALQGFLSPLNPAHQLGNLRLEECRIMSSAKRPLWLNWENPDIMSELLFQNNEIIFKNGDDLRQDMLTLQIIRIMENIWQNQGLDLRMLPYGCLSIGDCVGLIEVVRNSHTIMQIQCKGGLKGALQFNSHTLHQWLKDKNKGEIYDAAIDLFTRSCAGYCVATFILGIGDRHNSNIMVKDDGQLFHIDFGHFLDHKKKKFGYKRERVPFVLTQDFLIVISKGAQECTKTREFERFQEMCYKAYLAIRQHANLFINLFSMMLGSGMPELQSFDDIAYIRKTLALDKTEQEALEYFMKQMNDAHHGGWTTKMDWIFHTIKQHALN
Phosphatidylinositol 4,5-bisphosphate 3-kinase catalytic subunit gamma isoform, sequence (P48736 whole entry, canonical isoform): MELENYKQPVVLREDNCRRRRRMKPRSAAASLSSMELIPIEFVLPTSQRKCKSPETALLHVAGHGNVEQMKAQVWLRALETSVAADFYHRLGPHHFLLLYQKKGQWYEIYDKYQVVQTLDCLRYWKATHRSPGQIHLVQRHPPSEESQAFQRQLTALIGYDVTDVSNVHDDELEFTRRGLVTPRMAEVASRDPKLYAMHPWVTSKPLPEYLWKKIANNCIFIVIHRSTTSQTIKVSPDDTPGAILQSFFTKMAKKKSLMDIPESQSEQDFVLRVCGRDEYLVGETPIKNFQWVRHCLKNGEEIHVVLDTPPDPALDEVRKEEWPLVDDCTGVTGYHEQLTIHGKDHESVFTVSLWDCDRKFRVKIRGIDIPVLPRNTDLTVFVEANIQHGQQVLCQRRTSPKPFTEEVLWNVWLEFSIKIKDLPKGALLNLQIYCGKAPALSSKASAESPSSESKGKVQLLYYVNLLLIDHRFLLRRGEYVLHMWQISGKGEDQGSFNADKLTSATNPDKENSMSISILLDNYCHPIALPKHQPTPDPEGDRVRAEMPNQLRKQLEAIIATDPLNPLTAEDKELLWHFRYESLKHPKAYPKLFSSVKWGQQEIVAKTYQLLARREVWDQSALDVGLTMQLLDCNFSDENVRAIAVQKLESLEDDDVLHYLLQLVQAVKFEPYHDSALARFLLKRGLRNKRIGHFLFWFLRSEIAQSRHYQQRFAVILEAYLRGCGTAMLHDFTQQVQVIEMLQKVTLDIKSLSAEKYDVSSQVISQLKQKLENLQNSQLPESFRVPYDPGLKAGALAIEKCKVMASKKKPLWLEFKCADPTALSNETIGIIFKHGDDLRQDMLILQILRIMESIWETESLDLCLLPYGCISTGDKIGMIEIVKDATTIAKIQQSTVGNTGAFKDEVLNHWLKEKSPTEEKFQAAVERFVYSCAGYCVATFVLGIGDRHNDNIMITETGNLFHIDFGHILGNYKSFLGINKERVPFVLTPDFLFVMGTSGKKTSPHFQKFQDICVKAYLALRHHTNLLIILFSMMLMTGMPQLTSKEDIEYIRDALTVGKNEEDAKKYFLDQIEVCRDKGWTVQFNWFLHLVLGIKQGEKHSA
CYP2C19, sequence (P33261 whole entry): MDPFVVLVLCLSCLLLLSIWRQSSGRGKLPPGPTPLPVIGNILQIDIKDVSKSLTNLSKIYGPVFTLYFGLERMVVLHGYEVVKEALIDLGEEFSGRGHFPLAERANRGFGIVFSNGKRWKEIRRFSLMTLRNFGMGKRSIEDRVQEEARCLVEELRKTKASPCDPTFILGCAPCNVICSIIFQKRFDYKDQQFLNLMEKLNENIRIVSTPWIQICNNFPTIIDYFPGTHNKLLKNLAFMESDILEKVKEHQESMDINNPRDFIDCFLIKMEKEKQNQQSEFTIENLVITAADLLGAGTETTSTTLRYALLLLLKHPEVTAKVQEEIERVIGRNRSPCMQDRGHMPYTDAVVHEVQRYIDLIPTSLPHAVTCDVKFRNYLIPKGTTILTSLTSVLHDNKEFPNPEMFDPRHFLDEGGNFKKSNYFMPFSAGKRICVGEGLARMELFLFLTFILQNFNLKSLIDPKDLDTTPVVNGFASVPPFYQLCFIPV
Voltage-gated inwardly rectifying potassium channel KCNH2, sequence (Q12809 whole entry): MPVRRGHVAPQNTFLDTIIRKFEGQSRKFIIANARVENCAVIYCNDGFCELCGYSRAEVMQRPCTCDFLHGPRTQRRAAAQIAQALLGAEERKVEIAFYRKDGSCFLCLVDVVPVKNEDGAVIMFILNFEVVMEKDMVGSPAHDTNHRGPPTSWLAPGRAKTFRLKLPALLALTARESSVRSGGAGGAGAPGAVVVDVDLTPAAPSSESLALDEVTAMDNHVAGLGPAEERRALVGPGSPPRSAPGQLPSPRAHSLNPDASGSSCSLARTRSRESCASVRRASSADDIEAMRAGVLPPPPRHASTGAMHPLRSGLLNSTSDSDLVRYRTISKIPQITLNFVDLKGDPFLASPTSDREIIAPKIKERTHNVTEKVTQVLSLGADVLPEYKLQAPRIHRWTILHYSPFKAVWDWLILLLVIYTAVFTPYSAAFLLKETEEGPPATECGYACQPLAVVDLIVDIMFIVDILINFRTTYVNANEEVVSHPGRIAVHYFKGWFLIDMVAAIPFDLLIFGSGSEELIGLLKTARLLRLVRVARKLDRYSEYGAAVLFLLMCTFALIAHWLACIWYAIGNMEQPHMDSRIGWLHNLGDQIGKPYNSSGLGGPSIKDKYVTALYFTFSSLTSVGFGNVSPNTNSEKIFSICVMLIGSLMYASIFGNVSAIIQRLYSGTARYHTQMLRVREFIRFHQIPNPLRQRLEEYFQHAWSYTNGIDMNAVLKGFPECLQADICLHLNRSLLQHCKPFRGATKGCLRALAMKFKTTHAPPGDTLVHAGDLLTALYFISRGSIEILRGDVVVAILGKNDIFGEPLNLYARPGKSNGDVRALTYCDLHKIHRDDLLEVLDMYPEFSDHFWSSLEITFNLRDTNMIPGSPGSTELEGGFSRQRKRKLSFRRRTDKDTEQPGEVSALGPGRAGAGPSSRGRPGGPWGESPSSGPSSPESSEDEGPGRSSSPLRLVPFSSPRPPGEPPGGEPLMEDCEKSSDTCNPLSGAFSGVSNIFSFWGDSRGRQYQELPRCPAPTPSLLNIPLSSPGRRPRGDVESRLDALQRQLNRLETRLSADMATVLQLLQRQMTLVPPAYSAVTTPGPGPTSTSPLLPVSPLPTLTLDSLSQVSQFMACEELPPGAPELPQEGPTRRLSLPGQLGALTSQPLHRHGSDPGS

SMILES	IC50 [1] [nM]	IC50 [2] [nM]	IC50 [12] [nM]	Tmax [15] [h]	half-life [16] [h]	IC50 [18] [nM]	AUC [19] [ng·h/mL]	clearance [20] [mL/min/kg]	AUC [21] [ng·h/mL]	Cmax [23] [ng/mL]	IC50 [27] [nM]	bioavailability [28] [%]	other results
COc1ccc(Cn2c(=O)n(C)c3c4cc(-c5cccnc5)ccc4ncc32)cc1	20	–	–	–	–	–	–	–	–	–	–	–	–
COc1ccc(Cn2c(=O)n(C)c3c4cc(-c5ccc(OC)nc5)ccc4ncc32)cc1	11.4	–	–	–	–	–	–	–	–	–	–	–	–
COc1ccc(Cn2c(=O)n(C)c3c4cc(-c5cnc(OC)c(NS(C)(=O)=O)c5)ccc4ncc32)cc1	1.9	112	891	0.25	3.48	> 1000	1850	8.24	3830	1280	589	68.9	inhibition at 10 min, 10 µM [3]: < 10%; inhibition in vivo at 30 mg/kg/day [4]: 100%; inhibition at 10 min, 10 µM [5]: < 10%; Activity [6]: Non-Toxic; Ratio IC50 [7]: 310; inhibition at 10 min, 10 µM [8]: < 10%; inhibition at 10 min, 10 µM [9]: < 10%; inhibition [10]: Active; inhibition at 10 min, 10 µM [11]: < 10%; fraction unbound [13]: 0.11; IC50 [14]: 340 nM; Ratio IC50 [17]: 469; Activity [22]: Non-Toxic; inhibition [24]: Active; Activity [25]: Dose-dependent effect; inhibition at 10 min, 10 µM [26]: < 10%; IC50 [29]: > 30000 nM; Ratio IC50 [30]: 59
COc1ccc(Cn2c(=O)n(C)c3cnc4ccc(-c5cnc(OC)c(NS(C)(=O)=O)c5)cc4c32)cc1	4.1	42	289	–	–	580	–	–	–	–	241	–	–
CC(C)c1ccc(Cn2c(=O)n(C)c3c4cc(-c5cnc6ccccc6c5)ccc4ncc32)cc1	28.3	–	–	–	–	–	–	–	–	–	–	–	–
Cn1c(=O)n(-c2ccc(C(C)(C)C#N)cc2)c2c3cc(-c4cnc5ccccc5c4)ccc3ncc21 [DACTOLISIB]	–	–	–	0.21	1.88	–	215	72.5	244	274	–	37.8	Activity [31]: Toxic; inhibition [32]: Active

Reference: ChEMBL document CHEMBL4390691, “Discovery of 1,3-dihydro-2H-imidazo[4,5-c]quinolin-2-ones based novel, potent and PI3Kδ selective inhibitors” (Bioorg Med Chem Lett, 2019)
